hERG protect = hERG rescue from dofetilide block, primary screen, cell-based, CHO-hERG, FluxOR thallium flux, dofetilide IC70. activation (rescue from dofetilide block), less the hit threshold, % at 10 µM. actives 0.51% (n = 310,000). Voltage-gated inwardly rectifying potassium channel KCNH2 (Homo sapiens), Q12809. dofetilide IC70 present;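 active means activation above the mean of controls blocked by dofetilide plus 5 SD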;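 further: thallium influx through hERG after potassium depolarization seen as dye fluorescence rise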
KCNQ1 block = inhibitors of human KCNQ1 channel, primary screen, cell-based, thallium flux, high-throughput. CHO-K1 KCNQ1, FluxOR thallium flux fluorescence; hits give high values. AID 2642, 2010. B-score at 10 µM. actives 1.3% (n = 310,000);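 active means compounds whose thallium flux B-score, printed positive for inhibition, exceeds three library SD while starting fluorescence stays within three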;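 further: channel opened by potassium depolarization with thallium stimulus after 20 min compound exposure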
KCNK9 inh = KCNK9 potassium channel inhibitors, primary screen, HEK293 cells, thallium flux | Potassium channel subfamily K member 9 (Homo sapiens), Q9NPC2 | FluxOR thallium flux fluorescence; hits give low values | B-score at 10 µM | actives 1.2% (n = 310,000) | AID 488922, 2010;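 active means ratio B-score over 3 SD below the library mean, with starting fluorescence within 5 SD of its mean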;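 further: negative B-score means less thallium flux so channel inhibition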
KCNQ1 pot = potentiators or activators of KCNQ1 channel, primary screen, cell-based, thallium flux, high-throughput; CHO-K1 KCNQ1, thallium flux FluxOR fluorescence; hits give high values; B-score at 10 µM; actives 0.35% (n = 310,000); AID 2648, 2010;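 active means fluorescence ratio B-score, a plate-corrected score, at least three library SD, with initial intensity B-score within 5 SD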
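assay system = CHO-K1 cells stably expressing KCNQ1 | medium = assay buffer, equal DMSO in all wells | timing = 37 °C overnight plating, 90-min dark dye load, 20-min compound pretreatment | measured by = kinetic FluxOR thallium fluorescence, 10-s 1-Hz baseline, 110-s post-stimulus read | measure = fluorescence change relative to baseline, converted to B score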
KCNK3 block = human KCNK3 channel inhibitors, primary screen, CHO cells, FluxOR thallium flux, B-score. Potassium channel subfamily K member 3 (Homo sapiens), O14649. AID 602410, 2012. actives 0.84% (n = 340,000). FluxOR fluorescence; hits give low values. B-score at 10 µM;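 active means B-score under library mean minus 4 SD, starting fluorescence ratio at most library mean plus 5 SD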;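 further: more negative B-score means stronger inhibition of thallium flux through KCNK3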
Kir21 block = inhibitors of mouse Kir2.1 inward-rectifier potassium channel | Inward rectifier potassium channel 2 (Mus musculus), P35561 | HEK293-Kir2.1, FluxOR thallium flux fluorescence; hits give low values | B-score at 10 µM | actives 0.85% (n = 310,000) | AID 1672, 2009;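 active means fluorescence ratio B-score at or below minus 3 SD of library scores, with starting-brightness B-score within 2 SD, cut at about -4.2 in these data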;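 further: channel flux triggered by added potassium and thallium sulfate stimulus; B-score of peak minus minimum fluorescence over baseline after thallium stimulus; more negative B-score means stronger Kir2.1 block with less thallium influx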
Large screens that a line does not name were inactive. This is a sample that favours compounds with a hit; in the whole collection about 3.7% have one here.

CC(=O)Nc1ccc(NC2=C(Cl)C(=O)c3ccccc3C2=O)cc1	KCNQ1 block 12 (no result: KCNK3 block)
COc1ccc([C@H]2/C=C\CN(S(=O)(=O)c3cccc4cccnc34)[C@@H](C)C(=O)N2Cc2ccc(F)cc2)cc1	none
Cc1nc(S(=O)(=O)Cc2ccccc2Cl)nc2c1CCC2	none
COc1ccccc1Cn1c(/C=C/c2ccccc2)nc2ccccc21	KCNK9 inh -7
O=C(Nc1cccc(Cl)c1N1CCCC1)c1cccc(-c2cc3ccccc3oc2=O)c1	KCNK9 inh -7.07
CCn1c(SCC(=O)N/N=C/c2cccs2)nc2ccccc21	Kir21 block -4.8
COc1cc(C(=O)c2nccc3cc(OC)c(OC)cc23)c([N+](=O)[O-])cc1OC	hERG protect 5.9
COc1ccc(C(=O)NCCS(=O)(=O)N2CCOCC2)cc1	none
CC1(C)N=C(N)NC(Nc2cccc(Br)c2)=N1	KCNQ1 pot 9
CCc1ccccc1NS(=O)(=O)c1cccc2nsnc12	Kir21 block -5.41
C=CCNc1nc(N2CCCCC2)c(C#N)c2c1CN(Cc1ccccc1)CC2	KCNK3 block -11.3
COc1cccc(NC(=O)c2cc3ccccc3cc2OC)c1	none
Cc1ccc(C(=O)NC(=S)N2CCN(c3cc(C)ccc3C)CC2)cc1	hERG protect 7.7
O=C(Nc1ccc(CN2CCOCC2)cc1)c1ccc(Cl)cc1Cl	none
Cc1cccc(NC(=O)CSc2ccc3nnc(-c4cccnc4)n3n2)c1	none
CC(=O)Oc1ccc(C(=O)Nc2ccc(S(=O)(=O)NCC3CCCO3)cc2)cc1 (centres undefined)	none
COc1ccc(C(C(=O)OCCN(C)C)c2ccccc2)cc1 (centres undefined)	KCNK9 inh -6.8
O=C(N/N=C/c1sc(N2CCOCC2)nc1-c1ccccc1)c1ccc(O)cc1	KCNQ1 block 7
CC(=O)c1cccc(NC(=O)C(C)OC(=O)C2CCC2)c1 (centres undefined)	none
CC(Oc1ccc(Cl)cc1)c1ccc(C#N)c(=O)[nH]1 (centres undefined)	none
c1ccc2c(N3CCCCCC3)nc(-c3ccncc3)nc2c1	KCNK9 inh -6.6
CCc1cc(C(=O)N2CCCc3ccccc32)sc1C	none
O=C(O)C1C2CCC(O2)C1C(=O)Nc1ccc(OC(F)F)cc1 (centres undefined)	none
CCOC(=O)c1ccccc1NC(=O)COC(=O)CSc1ccccc1	none
C=CCNC(=O)c1ccc(OC)cc1	none
Fc1cccc(/C=N/Nc2ccccn2)c1	none
Cn1c2ccc(F)cc2c2nnc(SCC(=O)Nc3cccc(O)c3)nc21	hERG protect 5.2
CC(=O)Nc1ccc(OCC(O)Cn2nc(C)c(C)c2C)cc1 (centres undefined)	none
C=CC[n+]1c(C)csc1Nc1cccc(Br)c1	KCNK9 inh -6.58
Cc1ccc(C2CN(CCC(N)=O)C(=O)CO2)cc1 (centres undefined)	none (no result: hERG protect, KCNQ1 block, KCNK9 inh, KCNQ1 pot, Kir21 block)
CCOc1ncccc1C(=O)Nc1cc(S(=O)(=O)N2CCOCC2)ccc1OCC(F)(F)F	none (no result: hERG protect, KCNQ1 block, KCNK9 inh, KCNQ1 pot, Kir21 block)
O=C(C1=C(O)C(=O)N(c2ncccn2)C1c1cccc(Cl)c1)c1ccco1 (centres undefined)	none
Cc1ccc(N(C(=O)c2csnn2)C(C(=O)NC2CCCCC2)c2ccco2)cc1 (centres undefined)	none
COc1ccc(/C=N/NS(=O)(=O)c2ccc(C)cc2)cc1OC(=O)c1ccc(C)cc1	KCNQ1 block 6
Oc1ccc(Cl)cc1C1=NNC(c2cccs2)C1 (centres undefined)	hERG protect 6.2, KCNQ1 pot 20
CC(C)c1cccc(C(C)C)c1NC(=O)COC(=O)[C@H](C)NC(N)=O	hERG protect 11
O=C(NC(=S)Nc1ccccc1Cl)c1ccco1	hERG protect 11.9, KCNQ1 pot 14
Cc1cc(C)c(-c2cc(NC(=O)COC(=O)c3ccc(CO)cc3)n(-c3ccccc3)n2)cc1C	none
COc1cccc(CNCCc2c[nH]c3ccccc23)c1OCc1ccccc1	Kir21 block -9.49
O=C(Cn1nnc2ccccc2c1=O)N[C@@H](Cc1ccccc1)C(=O)O	none
COc1ccc(/C=C/c2n[nH]c(=O)c(C#N)c2C)cc1	none
Oc1cccc(Nc2nc(NCC3CCCO3)c3ccccc3n2)c1 (centres undefined)	KCNQ1 block 9, Kir21 block -8.1
O=C1/C(=C\c2ccc(O)c(O)c2)C(c2ccccc2)=NN1c1ccccc1	KCNQ1 block 6
CC(=O)N1N=C(c2cccc([N+](=O)[O-])c2)OC1c1ccc(Br)cc1 (centres undefined)	KCNK9 inh -7
S=C(Nc1ccc2nsnc2c1)NC1CCCCC1	none
CN1C(=O)NC(c2ccccc2[N+](=O)[O-])C2=C1CC(C)(C)CC2=O (centres undefined)	none
COc1ccc(NC(=O)c2cn(-c3ccccc3)nc2-c2ccncc2)cc1	hERG protect 25
CCn1cc(SCC(=O)NCc2ccc3c(c2)OCO3)c2ccccc21	Kir21 block -4.72
COc1ccc(CN2C(=O)CSCC2=O)cc1OC	none
O=C1CCC(=O)N1OCCOc1ccc(Cl)c2ccccc12	KCNQ1 block 6
Cc1cc(C(=O)NN=C2CCCCCC2)c(C)o1	none
Cc1ccc(-c2nnc(-c3ccc(NC(=O)Cc4cccs4)cc3)o2)cc1	none
COc1ccc(C(=O)N2CCC2)cc1S(=O)(=O)NCc1ccc(Cl)cc1	none (no result: hERG protect, KCNQ1 block, KCNK9 inh, KCNQ1 pot, Kir21 block)
COc1ccc(CCC(C)NCc2ccc(Cl)c(Cl)c2)cc1 (centres undefined)	Kir21 block -4.5
Cc1ccc(-c2nc(=S)c3c(n2Cc2ccco2)CC(C)(C)OC3)cc1	KCNQ1 pot 12
COc1ccccc1NC(C)C(=O)N/N=C/c1ccccc1OCc1cccc(Br)c1 (centres undefined)	KCNK9 inh -7.3
CCOC(=O)Cc1csc(NC(=S)NC(=O)c2ccc(Cl)cc2)n1	hERG protect 7.3, KCNQ1 pot 17
CC1(O)CC(C)(C)C(C#N)C(=O)N1 (centres undefined)	none (no result: hERG protect, KCNQ1 block, KCNK9 inh, KCNQ1 pot, Kir21 block)
Cc1ccc(Nc2nc(N)c3ccccc3n2)cc1Cl	Kir21 block -13
CCn1c2ccccc2c2cc(NC(=O)c3ccc(=O)oc3)ccc21	none
CCN(CC(=O)Nc1ccccc1C(F)(F)F)C(=O)c1cccc(N2C(=O)CCC2=O)c1	none

Bioassay records as filed in PubChem.
